Among the data in ChEMBL document CHEMBL1240522, “Effect of goniothalamin on the development of Ehrlich solid tumor in mice” (Bioorg Med Chem, 2010) are inhibition in vivo and Activity values, retold here.

Series [1] can be described thus: Antitumor activity against mouse EAC cells xenografted in BALB/C mouse assessed as reduction of tumor weight at 10 mg/kg, ip administered every 3 days measured on day 15 relative to control. To be noted: Ehrlich, route intraperitoneal. In kind it is functional. The method, boiled down: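 Ehrlich cells (2.5 × 10^6 in 60 µL) were injected into the right hind footpad of Balb/C mice (n = 8/group). Dosing was intraperitoneal every third day from day 3, with saline 0.9% vehicle. On day 15 both hind paws were removed and weighed. Relative tumor weight was (tumor paw − healthy paw weight)/body weight, reported as % inhibition versus vehicle ± SD.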

Series [2] is described as follows: Antitumor activity against mouse EAC cells xenografted in BALB/C mouse assessed as inhibition of tumor growth at 10 mg/kg, ip administered every 3 days measured on day 7 relative to control. In kind it is functional. The note with it: Ehrlich, route intraperitoneal. The method, boiled down:
(§1)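 Ehrlich cells were kept as ascites by weekly peritoneal passage in mice. Balb/C mice (n = 8/group) received 2.5 × 10^6 cells in 60 µL into the right hind footpad. Dosing was intraperitoneal every third day from day 3, with saline 0.9% vehicle. Tumor volume was plethysmometer paw volume minus basal volume, read every third day to day 15, and reported as % inhibition versus vehicle ± SD.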

Series [3] concerns Mus musculus. The experiment in a line: Acute toxicity in BALB/C mouse assessed as reduction of body weight at up to 10 mg/kg, ip after 15 days. The arrangement: dose 10 mg/kg, route intraperitoneal. In kind it is organism-based. The note with it: in vivo, 360 h. A digest of the protocol: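 Body weight and toxicity signs were tracked in Balb/C mice (n = 8/group) carrying Ehrlich footpad tumors. Dosing was intraperitoneal every third day from day 3 after inoculation, four treatments in total, with saline 0.9% vehicle. Mice were weighed throughout until sacrifice on day 15.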

Series [4] can be described thus: Antitumor activity against mouse EAC cells xenografted in BALB/C mouse assessed as inhibition of tumor growth at 10 mg/kg, ip administered every 3 days measured on day 15 relative to control. In kind it is functional. To be noted: Ehrlich, route intraperitoneal. The method, boiled down:
as §1

On to `O=c1[nH]cc(F)c(=O)[nH]1` [FLUOROURACIL], for which the figures for the inhibition in vivo at 10 mg/kg in series [1], in series [2] and in series [4] were 46.1%, 41.7% and 57.6%, respectively. In series [3], the Activity entry was “Non-toxic”.

For orientation: inhibition in vivo means the relative decrease from the control value, in per cent.
